# Rows were chosen to be rich in hits. Some 4.5% of all compounds tested hit in one or more screens of this group.
# PHOSPHO1 block: inhibitors of human PHOSPHO1 phosphatase; AID 1565; inhibition, % at 13.3 µM; Q8TCT1; recombinant PHOSPHO1, absorbance phosphatase assay; 1.1% of 290,000 active; in the data active = inhibition above about 60%
# Target sequence (Q8TCT1 whole entry, looked up): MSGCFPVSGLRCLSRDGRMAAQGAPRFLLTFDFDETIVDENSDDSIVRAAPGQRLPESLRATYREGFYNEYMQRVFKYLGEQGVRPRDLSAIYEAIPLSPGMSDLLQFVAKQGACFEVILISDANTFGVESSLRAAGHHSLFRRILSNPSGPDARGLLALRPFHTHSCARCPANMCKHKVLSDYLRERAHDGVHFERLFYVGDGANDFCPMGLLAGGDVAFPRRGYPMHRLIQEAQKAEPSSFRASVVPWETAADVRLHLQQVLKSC
# RGS4 act: potentiators or activators of RGS4; 0.92% of 310,000 active; HEK293 M3R/inducible RGS4, carbachol calcium flux Fluo4; stronger effect = lower value; B-score at 10 µM;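 active = B-score of the integrated calcium signal more than 4 SD below the library mean, with starting fluorescence not abnormally high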;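 note: negative B-score means reduced calcium response which marks RGS4 activation or potentiation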
#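 test system = HEK293 cells with stable M3R and inducible RGS4 | schedule = recording 10 s baseline at 1 Hz, 100 s post-agonist | technique = Fluo4-AM (2 µM) calcium-flux fluorescence, kinetic read | measure = Agonist-evoked peak-minus-minimum fluorescence over baseline, integrated ratio, B score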
# MrgX1 PAM: allosterically activates human MrgX1 receptor signaling | Q96LB2 | MrgX1-HEK293, Fluo-4 calcium flux, FDSS; stronger effect = higher value | B-score at 10 µM | 0.63% of 310,000 active | AID 588675;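 active = plate-corrected calcium response at least 3 library SD above typical, normal starting fluorescence, not activating the receptor alone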;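 note: compound read alongside a low EC10 to EC30 dose of BAM8-22 agonist; peak minus trough fluorescence over baseline measured at the second addition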
# MrgX1 antag: human MrgX1 receptor antagonism, primary screen | MRGX1-HEK293 calcium flux, Fluo-4, BAM8-22 antagonism; stronger effect = lower value | Q96LB2 | B-score at 10 µM | AID 588676 | 1.3% of 310,000 active;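 active = calcium-response B-score plate-corrected more than 3 library SD below zero, starting fluorescence within 5 deviations, no agonist response on first addition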;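 note: peak minus trough fluorescence over baseline after final BAM8-22 challenge near maximal dose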
# RGS4 block: inhibitors of human RGS4. P49798. HEK293 M3R/RGS4 inducible, Fluo-4 calcium flux; stronger effect = higher value; triggered by carbachol at its EC20. B-score at 10 µM. 0.45% of 310,000 active;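 active = B-score, a plate-corrected calcium signal, over three deviations above library mean, with baseline fluorescence within five deviations of library mean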;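 note: RGS4 expression induced by doxycycline in cells with stable M3 receptor; B-score is computed from the integrated fluorescence ratio over baseline after carbachol; higher B-score means a larger calcium signal and so more RGS4 inhibition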
# Target sequence (P49798 whole entry, looked up): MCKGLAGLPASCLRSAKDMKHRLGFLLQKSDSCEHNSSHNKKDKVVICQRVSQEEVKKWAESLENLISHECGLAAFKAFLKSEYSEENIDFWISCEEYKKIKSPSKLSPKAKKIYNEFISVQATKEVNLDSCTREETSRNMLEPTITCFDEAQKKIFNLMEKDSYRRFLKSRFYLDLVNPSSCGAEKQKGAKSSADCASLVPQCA
# MrgX1 ag: agonists of human MrgX1 receptor; 0.44% of 310,000 active; B-score at 10 µM; MrgX1-HEK293 cells, Fluo-4 calcium fluorescence, agonist mode; stronger effect = higher value;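 active = calcium response B-score plate-corrected fluorescence ratio at least 3 library SD, with starting fluorescence B-score inside 5 SD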
#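 Material: MrgX1-expressing HEK293 cells; input: 15,000 cells per well; doses: test compound given as first of three sequential additions; schedule: overnight plating before 1 h dye loading; technique: Fluo-4 NW calcium-flux fluorescence, kinetic read; evaluation: baseline-normalised fluorescence change ratio, B-scored; control set: plate-wise positive and negative controls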
# MrgX1 antag conf: confirmation of human MrgX1 receptor antagonists; remaining BAM8-22 calcium response % of control (stronger effect = lower value), % at 10 µM; shares compounds with MrgX1 antag; 19% of 2,300 active; MrgX1-HEK293, BAM8-22 calcium flux, Fluo-4; stronger effect = lower value; AID 602420;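 active = remaining agonist calcium response no higher than 100% minus 3 SD of agonist-only control wells, with starting fluorescence near control levels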;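 note: agonist BAM8-22 given at a near maximal EC90 to ECmax level; peak minus minimum fluorescence divided by baseline after agonist addition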
# HEK293 Ca flux: activity in parental HEK293 cells lacking MrgX1. fluorescence ratio F(max-min)/F0 at 10 µM. 2% of 4,000 active. Fluo-4 calcium fluorescence, FDSS. shares compounds with MrgX1 antag;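 active = duplicate-averaged calcium fluorescence ratio at least three times the standard deviation of buffer wells, a nonspecific response in parental cells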
# HEK293 Ca counter: activity in parental HEK293 cells without MrgX1; shares compounds with MrgX1 antag; parental HEK293 calcium flux, Fluo-4 fluorescence ratio; stronger effect = higher value; fluorescence ratio F(max-min)/F0 at 10 µM; 0.4% of 4,000 active; AID 624114;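 active = calcium fluorescence ratio, averaged over duplicates, at least 3 SD of the buffer-well ratio, meaning a nonspecific response in receptor-free cells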;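 note: untransfected parental HEK293 lacking MrgX1 used as counterscreen for MrgX1 allosteric activators; fluorescence change taken during the second addition on a kinetic imager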
# HEK293 Ca cntr2: activity in parental HEK293 cells lacking MrgX1 receptor; Fluo-4 calcium fluorescence (FDSS); stronger effect = higher value; fluorescence ratio F(max-min)/F0 at 10 µM; shares compounds with MrgX1 antag; 8.7% of 4,000 active;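 active = calcium fluorescence ratio at least three times the spread of buffer wells, meaning a non-specific response in parental cells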
# A number is an active result; - = inactive; . = no result given.
SMILES,PHOSPHO1 block,RGS4 act,MrgX1 PAM,MrgX1 antag,RGS4 block,MrgX1 ag,MrgX1 antag conf,HEK293 Ca flux,HEK293 Ca counter,HEK293 Ca cntr2
CCC(=O)Nc1c(C(=O)N2CCN(c3ccccn3)CC2)cnn1-c1ccc(C)cc1,-,-,-,-7.49,-,-,-,-,-,-
CCCOC(=O)c1ccc(NC(=O)CC(C)(C)C)cc1,-,-,-,-4.5,-,-,-,-,-,-
Cc1cc(C)cc(NC(=O)CN2CCN(CCN=CC3=C(O)CC(c4ccc(Cl)cc4)CC3=O)CC2)c1 (stereo not drawn),-,-,-,-,-,-,.,.,.,.
Cc1ccc(C)c(C(=O)COC(=O)c2ccccc2N2C(=O)C3C4CCC(C4)C3C2=O)c1 (stereo not drawn),-,-,-,-6,-,-,-,-,-,-
C[N+]1(CCCOC(=O)C2(c3ccccc3)CCCC2)CCOCC1,-,-,-,-,-,-,.,.,.,.
Cc1ccc2c(Cl)c(C(=O)NCC3CCCO3)sc2c1 (stereo not drawn),-,-,-,-4.56,-,-,-,-,-,-
COc1ccc(C)cc1Nc1n[n+](-c2ccccc2)c(-c2ccc(OC)c(OC)c2OC)s1,-,-,-,-,-,-,.,.,.,.
CC(C)NC(=O)NC(=O)COc1ncnc2sccc12,-,-,-,-4.9,-,-,-,-,-,-
Cc1nc2cc(-c3cccs3)[nH]n2c(=O)c1C,.,-,-,-5.2,-,-,-,-,-,-
CCC(=O)Nc1ccccc1C(=O)OCC(=O)c1ccc2ccccc2c1,-,-,-,-6.3,-,-,-,-,-,-
CCOC(=O)CC(c1ccc([N+](=O)[O-])cc1)n1c(C)ccc1C (stereo not drawn),-,-,-,-,-,-,.,.,.,.
CCOC(=O)c1oc2ccc(CNCCO)c(Cl)c2c1C,-,-,-,-,-,-,.,.,.,.
c1c2c(cc3sc(N4CCCCC4)nc13)OCO2,-,-,-,-,-,-,.,.,.,.
O=C(CCS(=O)(=O)Cc1ccccc1)NC1CCCCC1,-,-,-,-4.9,-,-,-,-,-,-
CCOC(=O)N1CCN(C(=O)CN(Cc2ccc(Cl)cc2)S(C)(=O)=O)CC1,-,-,-,-6.23,-,-,-,-,-,-
Cc1ccc(-c2nc3ncccn3c2Nc2ccc3c(c2)OCO3)o1,-,-,-,-5.35,-,-,-,-,-,-
COCCSc1ccccc1C(=O)N1CCN(c2ccccc2)CC1,-,-,-,-,-,-,.,.,.,.
COc1cccc(C(=O)OCC(=O)NC(C)CCc2ccccc2)c1O (stereo not drawn),-,-,-,-,-,-,.,.,.,.
Cc1ccc(N2C(=O)N3[C@H]4c5ccccc5OC[C@@H]4[C@@H](c4ccccc4)[C@@]3(C)C2=O)cc1,-,-,-,-,-,-,.,.,.,.
CCN(CC(=O)NC1CCS(=O)(=O)C1)S(=O)(=O)c1ccccc1Cl (stereo not drawn),-,-,-,-,-,-,.,.,.,.
O=C(OCc1ccc(F)cc1)c1ccc2c(c1)-c1ccccc1C2=O,-,-,-,-,-,-,.,.,.,.
O=C1CC(NS(=O)(=O)c2ccc([N+](=O)[O-])cc2)CN1c1cccc(F)c1 (stereo not drawn),.,-,-,-,-,-,.,.,.,.
CC(=O)NCCc1c[nH]c2ccc(O)cc12,.,-,-,-5.08,-,-,-,-,-,-
CCOC(=O)C1=C(CSc2nc(-c3ccccc3)ccc2C#N)OC(N)=C(C#N)C1c1ccc(OC)cc1 (stereo not drawn),-,-,-,-,-,-,.,.,.,.
O=C(NCCC1CCCCN1S(=O)(=O)c1ccc(F)cc1)C(=O)NCC1CCCO1 (stereo not drawn),.,-,-,-5.99,-,-,-,-,-,-
SMILES,PHOSPHO1 block,RGS4 act,MrgX1 PAM,MrgX1 antag,RGS4 block,MrgX1 ag,MrgX1 antag conf,HEK293 Ca flux,HEK293 Ca counter,HEK293 Ca cntr2
C#CCOCCOCCOCCNc1nc(N2CCN(C(=O)CCCCCCCCCCNC(=O)[C@H](CO)n3cc(CCCSC)nn3)CC2)nc(N2CCN(C(=O)CCCCCCCCCCNC(=O)[C@H](CCCCN)n3cc(C[C@@H](C)CC)nn3)CC2)n1,.,.,-,-,.,-,.,.,.,.
CCCn1c(N)nc2ccccc21,-,-,-,-5.5,-,-,-,-,-,-
CCOc1ccccc1NC(=O)c1cc(Cl)ccc1NC(=O)c1ccco1,-,-,-,-5.22,-,-,-,-,-,-
Cc1cc(=O)n2c3ccccc3n(CC(O)CN3CCCC3)c2c1C#N (stereo not drawn),62,-,-,-5.3,-,-,-,-,-,-
CC1CCCCN1C(=O)C1COc2ccccc2O1 (stereo not drawn),-,-,-,-,-,-,.,.,.,.
O=C(COc1ccc2ccccc2c1Br)Nc1ncn[nH]1,-,-,-,-4.53,-,-,-,-,-,-
Cc1ccccc1-n1c(=O)c2c(n3cnnc13)-c1ccccc1CC21CCCCC1,-,-,-,-,-,-,.,.,.,.
O=C(c1ccc2c(c1)OCO2)N1CCN(S(=O)(=O)c2ccc(Cl)cc2)CC1,-,-,-,-4.52,-,-,-,-,-,-
COC(=O)CNc1nc(Cl)nc(NC2CCCCC2)n1,-,-,-,-,-,-,.,.,.,.
O=S(=O)(NC1c2cccc3cccc(c23)C1N1CCNCC1)c1ccc(Cl)cc1 (stereo not drawn),-,-,-,-5.75,-,-,83.6%,-,-,-
COc1ccc(CN(CC(=O)NCc2ccccc2)C(=O)CCC(=O)Nc2cc(C)ccn2)cc1,-,-,-,-,-,-,.,.,.,.
CCCn1c(N2CCN(C(=O)N3CCCCC3)CC2)nc2ccccc21,-,-,-,-6.2,-,-,-,-,-,-
O=c1[nH]nc2n1CCCCC2,-,-,-,-10,-,-,-,-,-,-
COc1ccc(OC)c2sc(NC(=O)c3ccc(Cl)s3)nc12,-,-,-,-5,-,-,-,-,-,-
NC(=O)C1CC(O)CN1c1nc(CN2CCOCC2)nc2scc(-c3ccccc3)c12 (stereo not drawn),-,-,-,-,-,-,.,.,.,.
CCCc1cc(N2CCOCC2)n2ncc(-c3ccccc3)c2n1,-,-,-,-,-,-,.,.,.,.
CC1=NN2C(=N)/C(=C\c3cc(C)n(-c4ccccc4)c3C)C(=O)N=C2S1,-,-,-,-,-,-,.,.,.,.
CN(C)c1ccc(C2N(c3ccc(Cl)cc3)C(=O)C3CCCN32)cc1 (stereo not drawn),-,-,-,-6.01,-,-,-,-,-,-
Cc1ccc(OCC(=O)Nn2c(C)nc3ccccc3c2=O)c(C(C)C)c1,-,-,-,-11.2,-,-,-,-,-,-
CCN1CCN(c2ncnc3c2nnn3Cc2ccccc2)CC1,-,-,-,-4.58,-,-,-,-,-,-
CCOc1ccc(N2C(=O)CC(Sc3n[nH]c(-c4ccccc4)n3)C2=O)cc1 (stereo not drawn),-,-,-,-5.02,-,-,-,-,-,-

# Bioassay records deposited in PubChem by several laboratories.
